Laboratory results from ChEMBL document CHEMBL1154400, “Pharmacokinetics of single- and multiple-dose oral clarithromycin in soft tissues determined by microdialysis” (Antimicrob Agents Chemother, 2007).

Legend:
Homo sapiens [1] = assay: Volume of distribution at steady state in human plasma at 500 mg, po, bid for 3 to 5 days; assay type: ADME, organism-based; conditions: in vivo
In short: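 Healthy male volunteers (n=7, 25–37 y) took clarithromycin 500 mg orally b.i.d. for 3–5 days, with the last dose supervised. Venous blood (lithium heparin) was sampled every 20 min over 0–4 h and every 30 min over 4–8 h, and plasma was assayed by HPLC. Vss = CL × MRT, with CL = dose × F/AUC0-∞ and F taken as 55%. AUCs were calculated by the linear trapezoidal rule.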

[2] = AUC (0 to 8 hrs) in human interstitial-space fluid of subcutaneous adipose tissue at 500 mg, po, bid for 3 to 5 days; assay type: ADME, organism-based
In short: (§1)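 Oral clarithromycin 500 mg b.i.d. for 3-5 days, starting 12 h after a single 250 mg dose; last dose given supervised on the morning of day 2 after a baseline blood draw and a 2-h trough dialysate. Sampling as on day 1: microdialysis of muscle and adipose tissue plus venous plasma over 8 h, HPLC. Dialysate concentrations corrected for individual recovery.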

[3] = Protein binding in human plasma at 250 mg, po; assay type: ADME, organism-based; conditions: read-out: PPB (converted)
In short: (§2)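 Plasma ultrafiltration done for each volunteer on samples taken 80 and 180 min post-dose, after both the single dose and at steady state. 300 µl aliquots spun through 5,000-MW-cutoff regenerated-cellulose filters at 5,000 x g, 30 min, ambient temperature. Ultrafiltrate concentrations corrected for 5% mean membrane binding. Binding (%) = 100 - 100 x Cultrafiltrate corr/Cplasma total.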

[4] = Cmax in human interstitial-space fluid of skeletal muscle at 500 mg, po, bid for 3 to 5 days; assay type: ADME, organism-based, Muscle tissue; parameters: dose 500 mg, route oral; in short: as §1
[5] = Tmax in human plasma unbound fraction at 500 mg, po, bid for 3 to 5 days; assay type: ADME, organism-based
In short: (§3)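 Free plasma concentrations obtained by applying each volunteer's measured protein binding to total plasma concentrations, measured by HPLC after the 250 mg single dose or the 500 mg b.i.d. steady-state dose, with sampling over 8 h.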

Homo sapiens [6] = assay: Volume of distribution at terminal phase in fasting human plasma at 250 mg, po; assay type: ADME, organism-based; conditions: in vivo
In short: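 Single oral 250 mg tablet given to fasting healthy male volunteers (n=7, 25–37 y). Venous plasma (lithium heparin) was sampled every 20 min over 0–4 h and every 30 min over 4–8 h, then analysed by reverse-phase HPLC. Vz = dose × F/(AUC0-∞ × kel), with bioavailability F set at 55%. AUC was calculated by the linear trapezoidal rule.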

[7] = Cmax in fasting human plasma at 250 mg, po; assay type: ADME, organism-based; parameters: dose 250 mg, route oral
In short: (§4)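 Healthy male volunteers aged 25-37 y, fasting; single oral 250 mg tablet after 60-min probe equilibration. Microdialysis probes in skeletal muscle and subcutaneous adipose tissue, perfused with Ringer's at 1.5 µl/min; dialysate and antecubital venous blood sampled every 20 min to 4 h, then every 30 min to 8 h. HPLC assay. Interstitial concentration = 100 x Cdialysate/recovery.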

[8] = Terminal half life in fasting human interstitial-space fluid of skeletal muscle at 250 mg, po; assay type: ADME, organism-based, Muscle tissue; conditions: read-out: beta t1/2 (converted); in short: as §4
[9] = AUC (0 to 8 hrs) in fasting human interstitial-space fluid of subcutaneous adipose tissue at 250 mg, po; assay type: ADME, organism-based; in short: as §4
[10] = Total clearance in human plasma at 500 mg, po, bid for 3 to 5 days; assay type: ADME, organism-based
[11] = Cmax in human interstitial-space fluid of subcutaneous adipose tissue at 500 mg, po, bid for 3 to 5 days; assay type: ADME, organism-based; in short: as §1
[12] = Terminal half life in human plasma unbound fraction at 500 mg, po, bid for 3 to 5 days; assay type: ADME, organism-based; conditions: read-out: beta t1/2 (converted); in short: as §3
[13] = AUC (0 to 8 hrs) in human interstitial-space fluid of skeletal muscle at 500 mg, po, bid for 3 to 5 days; assay type: ADME, organism-based, Muscle tissue; parameters: dose 500 mg, time < 8 hr, route oral; in short: as §1
[14] = AUC (0 to 8 hrs) in fasting human interstitial-space fluid of skeletal muscle at 250 mg, po; assay type: ADME, organism-based, Muscle tissue; parameters: time < 8 hr, dose 250 mg, route oral; in short: as §4
[15] = Tmax in human interstitial-space fluid of subcutaneous adipose tissue at 500 mg, po, bid for 3 to 5 days; assay type: ADME, organism-based; in short: as §1
[16] = Terminal half life in fasting human plasma unbound fraction at 250 mg, po; assay type: ADME, organism-based; conditions: read-out: beta t1/2 (converted); in short: as §3
[17] = Cmax in fasting human interstitial-space fluid of subcutaneous adipose tissue at 250 mg, po; assay type: ADME, organism-based; in short: as §4
[18] = Protein binding in human plasma at 500 mg, po bid for 3 to 5 days; assay type: ADME, organism-based; conditions: read-out: PPB (converted); in short: as §2
Homo sapiens [19] = assay: Free AUC (0 to 24 hrs) in fasting human plasma at 250 mg, po; assay type: ADME, organism-based; conditions: in vivo
[20] = Terminal half life in human subcutaneous interstitial-space fluid of adipose tissue at 500 mg, po, bid for 3 to 5 days; assay type: ADME, organism-based; conditions: read-out: beta t1/2 (converted); in short: as §1
[21] = Cmax in fasting human interstitial-space fluid of skeletal muscle at 250 mg, po; assay type: ADME, organism-based, Muscle tissue; parameters: dose 250 mg, route oral; in short: as §4
[22] = AUC (0 to 8 hrs) in human plasma at 500 mg, po, bid for 3 to 5 days; assay type: ADME, organism-based; parameters: dose 500 mg, time < 8 hr, route oral; in short: as §1
[23] = Ratio of AUC (0 to 24 hrs) in human interstitial-space fluid of skeletal muscle to free AUC (0 to 24 hrs) in human plasma at 500 mg, po bid
[24] = Terminal half life in fasting human interstitial-space fluid of subcutaneous adipose tissue at 250 mg, po; assay type: ADME, organism-based; conditions: read-out: beta t1/2 (converted); in short: as §4
Homo sapiens [25] = assay: Free AUC (0 to 8 hrs) in human plasma at 500 mg, po, bid for 3 to 5 days; assay type: ADME, organism-based; conditions: in vivo; in short: as §3
[26] = Ratio of AUC (0 to 24 hrs) in human interstitial-space fluid of subcutaneous adipose tissue to free AUC (0 to 24 hrs) in human plasma at 500 mg, po bid

`CC[C@H]1OC(=O)[C@H](C)[C@@H](O[C@H]2C[C@@](C)(OC)[C@@H](O)[C@H](C)O2)[C@H](C)[C@@H](O[C@@H]2O[C@H](C)C[C@H](N(C)C)[C@H]2O)[C@](C)(OC)C[C@@H](C)C(=O)[C@H](C)[C@@H](O)[C@]1(C)O` [CLARITHROMYCIN] showed a Vdss (Homo sapiens [1]) of 126.5 L, an AUC [2] of 840 ng·h/mL and a fraction unbound [3] of 0.287. The Cmax [4] was 230 ng/mL, the Tmax [5] was 3.2 h and the Vbeta (Homo sapiens [6]) was 94 L. The Cmax [7] was 1090 ng/mL, the half-life [8] was 3.1 h and the AUC(0-t) [9] was 240 ng·h/mL. The CL/F [10] was 312 mL/min, the Cmax [11] was 230 ng/mL and the half-life [12] was 3.7 h. It also gave an AUC at 8 h [13] of 920 ng·h/mL, an AUC(0-t) at 8 h [14] of 290 ng·h/mL and a Tmax [15] of 4 h. For the same compound, the half-life [16] was 1.9 h, the Cmax [17] was 70 ng/mL and the fraction unbound [18] was 0.231. It also gave a fAUC (Homo sapiens [19]) of 1210 ng·h/mL, a half-life [20] of 3.4 h and a Cmax [21] of 80 ng/mL. It also gave an AUC at 8 h [22] of 10600 ng·h/mL, a Kp uu [23] of 0.41 and a half-life [24] of 2.4 h. It also gave a fAUC (Homo sapiens [25]) of 2260 ng·h/mL and a Kp uu [26] of 0.39.
